Reference: ChEMBL document CHEMBL2417474, “Synthesis, antiproliferative and anti-inflammatory activities of some novel 6-aryl-2-(p-(methanesulfonyl)phenyl)-4,5-dihydropyridazi-3(2H)-ones” (Eur J Med Chem, 2013)

Assays:
CCRF-CEM = test: Growth inhibition of human CCRF-CEM cells after 48 hrs by sulforhodamine B assay; type: functional, cell-based
Method in brief: (§1)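 NCI 60-cell-line panel grown in RPMI-type medium with 5% fetal calf serum and 2 mM L-glutamine. Cells preincubated 24 h, then exposed continuously for 48 h to compound in DMSO at 10^-4 to 10^-8 M (five 10-fold levels). Growth read by SRB protein stain. GI50 is the concentration giving a 50% reduction in net protein increase relative to control cells.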

SF-268 = test: Growth inhibition of human SF268 cells assessed as cell growth at 10 uM after 48 hrs by sulforhodamine B assay; type: functional; conditions: SF-268, 48 h, read-out: Activity
NCI-H226 = test: Growth inhibition of human NCI-H226 cells after 48 hrs by sulforhodamine B assay; type: functional; conditions: NCI-H226, 48 h
Method in brief: (§2)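 NCI 60-cell-line panel. Cells were grown in medium with 5% fetal calf serum and 2 mM L-glutamine, then preincubated 24 h in plates. Compounds were added from DMSO at five 10-fold concentrations from 100 to 0.01 µM and left on cells continuously for 48 h. Cell growth was read by sulforhodamine B protein stain. GI50 is the concentration that halves net protein increase relative to control cells.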

HOP-62 = test: Growth inhibition of human HOP62 cells after 48 hrs by sulforhodamine B assay; type: functional; conditions: HOP-62, 48 h; method in brief: as §1
NCI-H522 = test: Growth inhibition of human NCI-H522 cells after 48 hrs by sulforhodamine B assay; type: functional; conditions: NCI-H522, 48 h; method in brief: as §2
SF-295 = test: Growth inhibition of human SF295 cells after 48 hrs by sulforhodamine B assay; type: functional; conditions: SF-295, 48 h; method in brief: as §2
Rattus norvegicus = test: Antiinflammatory activity in Wistar rat assessed as inhibition of carrageenan-induced paw edema at 0.05 mmol/kg, po administered 30 mins prior challenge measured after 5 hrs; type: functional
Method in brief: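 Wistar rats of either sex, 150–175 g, fasted 16 h, 6 per group. Dosed orally at 0.05 mmol/kg, suspended in 1% CMC in water (10 ml/kg). 30 min later, 0.1 ml of 1% carrageenan in saline injected subplantar into the left hind paw. Paw volume read by plethysmometer at 0, 3 and 5 h. % inhibition = (1 − Vt/Vc) × 100 against the vehicle group.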

OVCAR-5 = test: Growth inhibition of human OVCAR5 cells after 48 hrs by sulforhodamine B assay; type: functional; conditions: OVCAR-5, 48 h; method in brief: as §2
MDA-MB-231 = test: Growth inhibition of human MDA-MB-231 cells after 48 hrs by sulforhodamine B assay; type: functional; conditions: MDA-MB-231, 48 h; method in brief: as §1
[1] = Growth inhibition of human NCI-ADR-RES cells assessed as cell growth at 10 uM after 48 hrs by sulforhodamine B assay; type: functional; conditions: read-out: Activity
SF-539 = test: Growth inhibition of human SF539 cells after 48 hrs by sulforhodamine B assay; type: functional; conditions: SF-539, 48 h; method in brief: as §2
LOX IMVI = test: Growth inhibition of human LOXIMVI cells after 48 hrs by sulforhodamine B assay; type: functional; method in brief: as §1
TK-10 = test: Growth inhibition of human TK10 cells assessed as cell growth at 10 uM after 48 hrs by sulforhodamine B assay; type: functional; conditions: TK-10, 48 h, read-out: Activity
Method in brief: (§3)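 Single-dose NCI screen. Tumor lines were cultured in medium with 5% fetal calf serum and 2 mM L-glutamine, preincubated 24 h, then given compound in DMSO. After 48 h continuous exposure, cell growth was estimated by sulforhodamine B protein assay.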

MCF7 = test: Growth inhibition of human MCF7 cells assessed as cell growth at 10 uM after 48 hrs by sulforhodamine B assay; type: functional; conditions: MCF7, 48 h, read-out: Activity
RXF 393 [2] = test: Growth inhibition of human RXF393 cells assessed as cell growth at 10 uM after 48 hrs by sulforhodamine B assay; type: functional; conditions: RXF 393, 48 h, read-out: Activity
HOP-92 = test: Growth inhibition of human HOP92 cells after 48 hrs by sulforhodamine B assay; type: functional; conditions: HOP-92, 48 h; method in brief: as §1
MOLT-4 [3] = test: Growth inhibition of human MOLT4 cells assessed as cell growth at 10 uM after 48 hrs by sulforhodamine B assay; type: functional; conditions: MOLT-4, 48 h, read-out: Activity
BT-549 [4] = test: Growth inhibition of human BT549 cells after 48 hrs by sulforhodamine B assay; type: functional; conditions: BT-549, 48 h; method in brief: as §1
SNB-75 [5] = test: Growth inhibition of human SNB75 cells after 48 hrs by sulforhodamine B assay; type: functional; conditions: SNB-75, 48 h; method in brief: as §2
IGROV-1 [6] = test: Growth inhibition of human IGROV1 cells assessed as cell growth at 10 uM after 48 hrs by sulforhodamine B assay; type: functional; conditions: IGROV-1, 48 h, read-out: Activity
IGROV-1 [7] = test: Growth inhibition of human IGROV1 cells after 48 hrs by sulforhodamine B assay; type: functional; conditions: IGROV-1, 48 h; method in brief: as §1
MDA-MB-468 = test: Growth inhibition of human MDA-MB-468 cells after 48 hrs by sulforhodamine B assay; type: functional; conditions: MDA-MB-468, 48 h; method in brief: as §2
SK-OV-3 = test: Growth inhibition of human SKOV3 cells assessed as cell growth at 10 uM after 48 hrs by sulforhodamine B assay; type: functional; conditions: SK-OV-3, 48 h, read-out: Activity
ACHN = test: Growth inhibition of human ACHN cells assessed as cell growth at 10 uM after 48 hrs by sulforhodamine B assay; type: functional; conditions: read-out: Activity
Malme-3M = test: Growth inhibition of human MALME-3M cells assessed as cell growth at 10 uM after 48 hrs by sulforhodamine B assay; type: functional; conditions: read-out: Activity
RXF 393 [8] = test: Growth inhibition of human RXF393 cells after 48 hrs by sulforhodamine B assay; type: functional; conditions: RXF 393, 48 h; method in brief: as §2
SNB-75 [9] = test: Growth inhibition of human SNB75 cells assessed as cell growth at 10 uM after 48 hrs by sulforhodamine B assay; type: functional; conditions: SNB-75, 48 h, read-out: Activity
MOLT-4 [10] = test: Growth inhibition of human MOLT4 cells after 48 hrs by sulforhodamine B assay; type: functional; conditions: MOLT-4, 48 h; method in brief: as §2
BT-549 [11] = test: Growth inhibition of human BT549 cells assessed as cell growth at 10 uM after 48 hrs by sulforhodamine B assay; type: functional; conditions: BT-549, 48 h, read-out: Activity
UO-31 = test: Growth inhibition of human UO31 cells assessed as cell growth at 10 uM after 48 hrs by sulforhodamine B assay; type: functional; conditions: UO-31, 48 h, read-out: Activity; method in brief: as §3
[12] = read-out: LC50 (the source's name)

## Cc1ccc(C2=NN(c3ccc(S(C)(=O)=O)cc3)C(=O)CC2)cc1
CCRF-CEM
  GI50: 1.16 µM
  IC50: > 100 µM
  TGI: > 100 µM
SF-268
  growth at 10 µM: 55.2%
NCI-H226
  GI50: 0.43 µM
  TGI: > 100 µM
NCI-H226; [12]
  CC50: > 100 µM
HOP-62
  GI50: 1.3 µM
  TGI: > 100 µM
HOP-62; [12]
  CC50: > 100 µM
NCI-H522
  GI50: 0.22 µM
  LC50 (concentration killing 50% of starting cells): > 100 µM
  TGI: 1 µM
SF-295
  GI50: 0.4 µM
  LC50 (concentration killing 50% of cells present at start): > 100 µM
  TGI: 5.36 µM
Rattus norvegicus
  inhibition in vivo at 50 µmol/kg: 60.5%
OVCAR-5
  GI50: 3.69 µM
  TGI: > 100 µM
OVCAR-5; [12]
  CC50: > 100 µM
MDA-MB-231
  GI50: 0.83 µM
  LC50: > 100 µM
  TGI: > 100 µM
[1]
  growth at 10 µM: 6.72%
SF-539
  GI50: 1.02 µM
  TGI: 17.4 µM
SF-539; [12]
  CC50: > 100 µM
LOX IMVI
  GI50: 0.74 µM
  TGI: > 100 µM
LOX IMVI; [12]
  CC50: > 100 µM
TK-10
  growth at 10 µM: 67%
MCF7
  growth at 10 µM: 16.2%
RXF 393 [2]
  growth at 10 µM: 15.4%
HOP-92
  GI50: 0.42 µM
  TGI: 8.3 µM
HOP-92; [12]
  CC50: > 100 µM
MOLT-4 [3]
  growth at 10 µM: 20.1%
BT-549 [4]
  GI50: 0.6 µM
  TGI: > 100 µM
BT-549 [4]; [12]
  CC50: > 100 µM
SNB-75 [5]
  GI50: 0.54 µM
  TGI: > 9.25 µM
SNB-75 [5]; [12]
  CC50: > 100 µM
IGROV-1 [6]
  growth at 10 µM: 59.2%
IGROV-1 [7]
  GI50: 0.83 µM
  LC50: > 100 µM
  TGI: > 100 µM
MDA-MB-468
  GI50: 1.23 µM
  LC50 (concentration killing 50% of cells): > 100 µM
  TGI: 4.86 µM
SK-OV-3
  growth at 10 µM: 19.9%
ACHN
  growth at 10 µM: 54.5%
Malme-3M
  growth at 10 µM: 45.5%
RXF 393 [8]
  GI50: 0.63 µM
  LC50 (50% lethal concentration): > 100 µM
  TGI: 6.8 µM
SNB-75 [9]
  growth at 10 µM: 8.1%
MOLT-4 [10]
  GI50: 0.86 µM
  LC50: > 100 µM
  TGI: > 100 µM
BT-549 [11]
  growth at 10 µM: 11.3%
UO-31
  growth at 10 µM: 41.1%

## O=c1[nH]cc(F)c(=O)[nH]1 [FLUOROURACIL]
CCRF-CEM
  GI50: 9.79 µM
NCI-H226
  GI50: 54.7 µM
HOP-62
  GI50: 0.39 µM
NCI-H522
  GI50: 7.27 µM
SF-295
  GI50: 0.22 µM
OVCAR-5
  GI50: 10.9 µM
MDA-MB-231
  GI50: 6.6 µM
SF-539
  GI50: 0.06 µM
LOX IMVI
  GI50: 0.24 µM
HOP-92
  GI50: 77.9 µM
BT-549 [4]
  GI50: 10.6 µM
SNB-75 [5]
  GI50: 78.7 µM
IGROV-1 [7]
  GI50: 1.22 µM
RXF 393 [8]
  GI50: 2.61 µM
MOLT-4 [10]
  GI50: 0.35 µM
